Compound activity (PubChem BioAssay)
In the library only some 2.5% were active in any assay of this set; here they are far more common.
TRPC4 agonist: activators of mouse TRPC4 channel. HEK293 TRPC4beta/mu-opioid, Fluo4 calcium fluorescence; stronger effect = higher value. AID 2237. B-score at 10 µM. Q9QUQ5. actives 0.49% (n = 310,000);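 active = B-score above 5 SD of library B-scores, and initial fluorescence ratio not above library mean plus 5 SD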;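 also: positive B-score marks a calcium rise read as TRPC4 activation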
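Material: TRPC4beta and mu-opioid receptor HEK293 stable cells | Incubation: 45 min room-temperature Fluo4 loading, 110 s read | Detection: Kinetic Fluo4 calcium fluorescence | Measure: Integrated baseline-normalised fluorescence ratio, converted to per-well B score | Benchmarks: Low control buffer alone, high control maximal DAMGO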
Pemphigus Ab inh: blocks pemphigus antibody binding to human desmoglein-3; P32926; DSG3-coupled beads, scFv-anti-DSG3-GFP binding, flow cytometry; stronger effect = lower value; binding (percent of control), % at 10 µM; actives 0.48% (n = 310,000);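 active = binding more than 3 SD below its plate's average and above zero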;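 also: hits lower antibody fragment binding to DSG3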
TRPC6 act: mouse TRPC6 channel activation; Q61143; HEK293-TRPC6 membrane potential dye fluorescence; stronger effect = higher value; B-score at 10 µM; actives 0.13% (n = 310,000);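 active = B-score of the integrated fluorescence ratio above library mean plus 3 SD, and starting fluorescence ratio within library mean plus 5 SD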;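 also: higher score means more depolarization so channel activation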
TRPC6 inhibitor: mouse TRPC6 channel inhibition; HEK293-TRPC6, membrane potential dye, ACh-evoked depolarization; stronger effect = lower value; actives 1.1% (n = 310,000); Q61143; B-score at 10 µM;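 active = B-score under library mean minus 3 SD, initial fluorescence not abnormally high, positive integrated signal ratio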;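 also: B-score derived from integrated fluorescence ratio over the kinetic read; more negative B-score means stronger inhibition of depolarization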
TRPC4 inh: inhibitors of mouse TRPC4 channel; AID 2247; B-score at 10 µM; actives 0.39% (n = 300,000); HEK293 TRPC4beta/mu-opioid, DAMGO-evoked Fluo4 calcium flux; stronger effect = lower value;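 active = B-score over 3 SD under the library average, no early fluorescence shift, positive overall ratio signal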
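Test system – stable TRPC4beta/mu-opioid receptor HEK293 cells · Probe or stimulus – DAMGO, a submaximal dose followed by a maximal one · Dosing – one concentration per compound · Signal – Fluo4 calcium fluorescence by kinetic imaging, 5 s 1 Hz baseline · Evaluation – per-well B score of integrated baseline-normalized Fluo4 ratio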
TRPC4 potent: allosterically enhances the mouse TRPC4 cation channel. Q9QUQ5. B-score at 10 µM. HEK293 TRPC4beta/mu-opioid, DAMGO EC20, Fluo-4 Ca2+ flux; stronger effect = higher value. actives 0.42% (n = 310,000);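 active = B-score of calcium response area above 5 SD of library B-scores, with initial fluorescence ratio within 5 SD of library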;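 also: B-score of integrated fluorescence ratio over time as area under calcium response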
* marks the source's active call; other numbers are inactive results; i = inactive; / = not tested or not shown.

SMILES	TRPC4 agonist	Pemphigus Ab inh	TRPC6 act	TRPC6 inhibitor	TRPC4 inh	TRPC4 potent
Cc1c(CCOC(=O)C23CC4CC(CC(C)(C4)C2)C3)sc[n+]1Cc1ccccc1	i	/	i	i	i	i
COc1ccc(CNCc2cc3c(cc2[N+](=O)[O-])OCO3)cc1	i	88.5	i	-5.26*	i	i
CC(C)n1c(SCC(=O)Nc2nc3ccccc3s2)nc2c1c(=O)n(C)c(=O)n2C	i	87.4*	i	i	i	i
CC(=O)N1CCN(c2ccc(NCc3ccccc3)cc2)CC1	i	96.5	i	i	i	i
O=C(Cn1nnc(-c2ccccc2NC(=O)c2ccco2)n1)Nc1ccccc1	i	6.9*	i	i	i	i
CCCCN(CC)CCNC(=O)c1cc2c(=O)n(C)c3ccccc3c2s1	i	91.1	i	i	i	16*
Cc1ccc(C(=O)N/N=C\c2ccc(-c3ccc(Cl)cc3)o2)cn1	i	92.4*	i	i	i	i
O=C1S/C(=C\c2ccc(O)c([N+](=O)[O-])c2)C(=O)N1c1ccccc1Cl	i	91.9	i	i	-10*	i
COc1cc(C(=S)N2CCCCC2)ccc1OCC(=O)Nc1ccccc1Cl	i	99.9	i	i	i	i
NC(=O)c1nsc(C(=O)N(Cc2ccccc2F)C(C(=O)NCC2CCCO2)c2ccc(F)cc2)c1N (configuration not stated)	i	93.9	i	i	-8*	i
COc1ccc(/C=N/NC2=NS(=O)(=O)c3ccccc32)cc1OC	i	100.0	i	i	i	i
O=C(O)c1ccc[n+](Cc2ccc([N+](=O)[O-])cc2)c1	i	99.3	i	i	i	i
O=[N+]([O-])c1ccc(C[n+]2cccc(O)c2)cc1	168*	101.4	i	i	i	i
CCOC(=O)C(=NC1CCS(=O)(=O)C1)NNc1ccccc1Cl (configuration not stated)	i	99.5	i	i	i	47*
CCc1cccc(CC)c1NC(=O)CN1CCc2cc(OC)c(OC)cc2C1	i	103.6	i	i	i	i
CCC1CCCCN1CCN1C(=O)C2C(C(=O)Nc3ccc(OC)cc3)C3C=CC2(O3)C1C(=O)NC1CCCCC1 (configuration not stated)	i	103.7	i	i	-6*	i
COc1ccc(-c2cc(C(=O)Nc3cc(S(=O)(=O)N4CCOCC4)ccc3N3CCOCC3)c3ccccc3n2)cc1	i	92.9	i	i	i	i
COc1ccccc1NC(=O)Cn1nnc(-c2ccccc2NC(=O)c2cc3ccccc3oc2=O)n1	i	9.0*	i	i	i	i
Cc1c(NC(=O)c2cc(-c3ccc(F)cc3)nc3ccccc23)c(=O)n(-c2ccccc2)n1C	/	66.8*	/	/	/	/
N=C1C(c2nc3ccccc3s2)=C(O)CN1NC(=O)c1ccco1	i	75.7*	i	i	i	i
O=c1[nH]c(=S)[nH]c2c1CN(Cc1ccc(F)cc1)CC2	i	111.8	i	i	i	i
CCCCN(c1ccccc1)S(=O)(=O)c1cccc2cccnc12	i	99.4	i	i	i	i
O=[N+]([O-])c1cccc(-c2ccc(CN3CCCCC3)o2)c1	i	101.5	i	i	i	13*
CCCSCCCNC(=O)CN1C(=O)COc2ccc(S(=O)(=O)N3CCCC3)cc21	i	100.0	i	i	i	i
CCN1C(=O)CSC1=Nc1ccc(Cl)c(Cl)c1	i	113.8	i	i	-6*	i
CCC1CCCCN1CCN1C(=O)C2C(C(=O)Nc3cccc(OC)c3)C3C=CC2(O3)C1C(=O)NC1CCCCC1 (configuration not stated)	i	/	i	i	i	i
